In ChEMBL document CHEMBL1821554, “Synthesis and anticancer activity of chalcone-pyrrolobenzodiazepine conjugates linked via 1,2,3-triazole ring side-armed with alkane spacers” (2011):
The source made the active and inactive calls. The calls are words filed in the database; no cut-off is given here.

Experiments:
[1] = tested on: A549; experiment: Anticancer activity against human A549 cells by SRB method; type: functional
How it was run: (§1)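 Growth inhibition over a panel of human cancer lines (lung, ovarian, oral, colon, prostate, cervix, breast). Value is the 50% growth-inhibition concentration, reported as the mean ± standard error of the mean of three determinations.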

[2] = tested on: MCF7; experiment: Induction of apoptosis in human MCF7 cells assessed as down regulation of Bcl2 expression at 4 uM after 24 hrs by ELISA; type: functional, cell-based
How it was run: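 MCF-7 cells were treated with 4 µM compound for 24 h. Lysates were added to Bcl2 antibody-coated wells, followed by biotinylated anti-human Bcl2 monoclonal antibody, and bound Bcl2 was detected with streptavidin-HRP (sandwich ELISA).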

[3] = tested on: KB; experiment: Anticancer activity against human KB cells by SRB method; type: functional; how it was run: as §1
[4] = tested on: MCF7; experiment: Cell cycle arrest in human MCF7 cells assessed as accumulation at G1 phase at 10 uM after 24 hrs using propidium iodide staining based flow cytometric analysis (reference value: 47.64 +/- 1.49 %); type: functional
[5] = tested on: MCF7; experiment: Cell cycle arrest in human MCF7 cells assessed as accumulation at G0 phase at 10 uM after 24 hrs using propidium iodide staining based flow cytometric analysis (reference value: 1.27 +/- 0.08 %); type: functional
[6] = tested on: MCF7; experiment: Cell cycle arrest in human MCF7 cells assessed as accumulation at G0/G1 phase at 4 uM after 24 hrs using propidium iodide staining based flow cytometric analysis; type: functional
How it was run: (§2)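 MCF-7 cells were seeded at 5 × 10^5 per 60 mm dish and grown for 24 h, then exposed to 4 µM compound for 24 h. Cells were trypsinized, fixed in ice-cold 70% ethanol at 4 °C for 30 min and treated with 1 mg/ml RNase at 37 °C for 30 min. They were stained with propidium iodide/citrate/Triton X-100, and DNA content was read on 20,000 events by flow cytometry. Three independent repeats.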

[7] = tested on: MCF7; experiment: Cytotoxicity against human MCF7 cells assessed as reduction in cell viability at 4 uM after 24 hrs by MTT assay; type: functional, cell-based
How it was run: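 MCF-7 cells were seeded at 10,000 per well and left overnight, then treated with 4 µM compound for 24 h. MTT was added for 2 h at 37 °C, formazan was solubilized in extraction buffer, and OD was read at 570 nm. Untreated cells served as control. Three independent experiments, SD.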

[8] = tested on: MCF7; experiment: Cell cycle arrest in human MCF7 cells assessed as accumulation at S phase at 10 uM after 24 hrs using propidium iodide staining based flow cytometric analysis (reference value: 12.92 +/- 1 %); type: functional
[9] = tested on: ZR-75-1; experiment: Anticancer activity against human ZR-75-1 cells by SRB method; type: functional; how it was run: as §1
[10] = tested on: MCF7; experiment: Induction of apoptosis in human MCF7 cells assessed as down regulation of Bcl-xL expression at 4 uM after 24 hrs by Western blot
[11] = tested on: MCF7; experiment: Downregulation of cyclin D1 protein expression in human MCF7 cells at 4 uM after 24 hrs by Western blot analysis; type: functional, cell-based
How it was run: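 MCF-7 cells at 80% confluency were treated with 4 µM compound for 24 h. Cells were lysed in RIPA buffer with protease inhibitors and protein was quantified by Bradford. 50 µg per lane was run on 12% SDS-PAGE and transferred to PVDF. Blots were probed overnight at 4 °C with rabbit polyclonal anti-cyclin D1, with β-actin as loading control, and detected by chemiluminescence.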

[12] = tested on: HOP-62; experiment: Anticancer activity against human HOP62 cells by SRB method; type: functional; how it was run: as §1
[13] = tested on: PC-3; experiment: Anticancer activity against human PC3 cells by SRB method; type: functional; how it was run: as §1
[14] = tested on: SiHa; experiment: Anticancer activity against human SiHa cells by SRB method; type: functional; how it was run: as §1
[15] = tested on: MCF7; experiment: Induction of cell cycle arrest at G1 phase in human MCF7 cells at 4 uM after 24 hrs using propidium iodide staining based flow cytometric analysis; type: functional; how it was run: as §2
[16] = tested on: MCF7; experiment: Cytotoxicity against human MCF7 cells assessed as reduction in cell viability at 2 uM after 24 hrs by MTT assay; type: functional, cell-based
[17] = Anticancer activity against human Gurav cells by SRB method; type: functional; how it was run: as §1
[18] = Anticancer activity against human DWD cells by SRB method; type: functional; how it was run: as §1
[19] = Down regulation of NF-kappaB activity expressed in human MCF7 cells transfected with NF-kB SEAP plasmid at 4 uM after 24 hrs by chemiluminescence-based luminometric analysis; type: cell-based
How it was run: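 MCF-7 cells were transiently transfected with the NF-kB SEAP plasmid using lipofectamine 2000. After 24 h, cells were treated with 4 µM compound for 24 h. Lysates were assayed with a chemiluminescent reagent and read by luminometry and by 30 min X-ray film exposure. Transfected untreated cells served as control.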

[20] = tested on: A2780; experiment: Anticancer activity against human A2780 cells by SRB method; type: functional; how it was run: as §1
[21] = biological target: G1/S-specific cyclin-D1 (Homo sapiens) (UniProt P24385); experiment: Down regulation of Cyclin D1 promoter activity expressed in human MCF7 cells co-transfected with luciferase gene at 4 uM after 24 hrs by luciferase reporter gene assay; type: cell-based
Sequence of G1/S-specific cyclin-D1 (Homo sapiens) (P24385 whole entry): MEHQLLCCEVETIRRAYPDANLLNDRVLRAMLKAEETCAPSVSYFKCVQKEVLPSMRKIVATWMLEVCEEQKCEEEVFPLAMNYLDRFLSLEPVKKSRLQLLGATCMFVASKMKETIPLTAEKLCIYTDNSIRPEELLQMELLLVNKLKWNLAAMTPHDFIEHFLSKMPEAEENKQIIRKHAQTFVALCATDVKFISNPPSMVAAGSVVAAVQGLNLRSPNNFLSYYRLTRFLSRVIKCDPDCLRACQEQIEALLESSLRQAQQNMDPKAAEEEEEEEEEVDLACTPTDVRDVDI
How it was run: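 MCF-7 cells were transfected for 24 h with the cyclin D1 promoter (−1745) luciferase construct, which contains an NF-kB site. Cells were then treated with 4 µM compound (final) for a further 24 h, and lysate luciferase was measured by luminometer. Untransfected cells served as negative control and transfected untreated cells as control.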

[22] = tested on: MCF7; experiment: Cell cycle arrest in human MCF7 cells assessed as accumulation at G2/M phase at 10 uM after 24 hrs using propidium iodide staining based flow cytometric analysis (reference value: 38.15 +/- 1.068 %); type: functional
[23] = tested on: MCF7; experiment: Anticancer activity against human MCF7 cells by SRB method; type: functional; how it was run: as §1
[24] = tested on: COLO 205; experiment: Anticancer activity against human COLO205 cells by SRB method; type: functional; how it was run: as §1

SMILES | GI50 [1] | Activity [2] | GI50 [3] | Activity [4] | Activity [5] | Activity [6] | Activity [8] | GI50 [9] | Activity [10] | Activity [11] | GI50 [12] | GI50 [13] | Activity [15] | Activity [16] | GI50 [17] | GI50 [18] | GI50 [20] | Activity [22] | GI50 [23] | GI50 [24] | other results
COc1cc(/C=C/C(=O)c2ccc(O)cc2)ccc1OCCCn1cc(COc2cc3c(cc2OC)C(=O)N2CCC[C@H]2C=N3)nn1 | 150 nM | Active | 2030 nM | 72.51% | 13.67% | 87.7% | 6.48% | 170 nM | Active | Active | 170 nM | 160 nM | Active | inactive | 130 nM | 120 nM | 120 nM | 7.33% | 160 nM | – | Activity [7]: Active; GI50 [14]: 180 nM; Activity [19]: Active; Activity [21]: Active
COc1cc(/C=C/C(=O)c2cc(Cl)ccc2O)ccc1OCCCCCn1cc(COc2cc3c(cc2OC)C(=O)N2CCC[C@H]2C=N3)nn1 | 2090 nM | Active | – | 60.56% | 10.75% | 60.18% | 7.28% | 2020 nM | Active | Active | 2280 nM | 190 nM | Active | inactive | 190 nM | 2300 nM | 150 nM | 22.06% | 180 nM | 100 nM | Activity [19]: Active; Activity [21]: Active
COc1cc(/C=C/C(=O)c2ccccc2O)ccc1OCCCn1cc(COc2cc3c(cc2OC)C(=O)N2CCC[C@H]2C=N3)nn1 | 2330 nM | Active | 2190 nM | 64.08% | 12.06% | 76.87% | 9.52% | 2200 nM | Active | Active | 2920 nM | 2480 nM | Active | inactive | 2310 nM | – | 170 nM | 14.32% | 2400 nM | 150 nM | Activity [7]: Active; Activity [19]: Active; Activity [21]: Active
COc1cc2c(cc1OC)C(=O)N1C[C@@H](n3cc(COc4ccc(/C=C/C(=O)c5ccccc5O)cc4OC)nn3)C[C@H]1C=N2 | 2780 nM | – | – | 50.9% | 5.19% | 55.24% | 8.71% | – | – | – | – | 2230 nM | Active | inactive | 2510 nM | 2700 nM | 150 nM | 35.19% | 2350 nM | 110 nM | –
COc1cc2c(cc1OCc1ccccc1)N=C[C@@H]1C[C@H](n3cc(COc4ccc(/C=C/C(=O)c5ccccc5O)cc4OC)nn3)CN1C2=O | – | – | – | 54.61% | 5.21% | 59.79% | 6.65% | – | – | – | – | – | Active | inactive | – | – | – | 32.06% | – | – | –
COc1cc(/C=C/C(=O)c2ccc(O)cc2)ccc1OCCCCn1cc(COc2cc3c(cc2OC)C(=O)N2CCC[C@H]2C=N3)nn1 | < 150 nM | – | 160 nM | – | – | – | – | 160 nM | – | – | 190 nM | 150 nM | – | – | 130 nM | < 160 nM | 110 nM | – | 160 nM | 110 nM | GI50 [14]: 2520 nM
